Measured values published in ChEMBL document CHEMBL4689842, “EUbOPEN Chemogenomics Library wave 1” (2021).
Values joined by “and” are separate entries in the source; they are usually repeats but may differ in a detail not shown here. Identical values can stand only once.

System: U2OS
Assay: Multiplex assay against U2OS
Assay type: toxicity, cell-based
Conditions: human
In short: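 Cells were classed with CellPathfinder machine-learning gating, first as Hoechst high-intensity objects or normal cells, then (normal cells) as healthy, pyknosed or fragmented nuclei, and finally (pyknosed cells) as mitotic or apoptotic. Staining of live cells at seeding used Hoechst33342, BioTracker Green Microtubule Cytoskeleton Dye, MitoTracker Red and Annexin V Alexa Fluor 680, with imaging on a CQ1 microscope at 37°C and 5% CO2 after compound addition. Tubulin, mitochondrial-mass and membrane-permeability phenotypes are per cents of healthy-nucleus cells.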

[1] = 12 h, 1 µM, compound concentration 1 uM, replicate 1
[2] = 12 h, 1 µM, compound concentration 1 uM, replicate 2
[3] = 12 h, 10 µM, compound concentration 10 uM, replicate 1
[4] = 12 h, 10 µM, compound concentration 10 uM, replicate 2
[5] = 24 h, 1 µM, compound concentration 1 uM, replicate 1
[6] = 24 h, 1 µM, compound concentration 1 uM, replicate 2
[7] = 24 h, 10 µM, compound concentration 10 uM, replicate 1
[8] = 24 h, 10 µM, compound concentration 10 uM, replicate 2
[9] = 48 h, 1 µM, compound concentration 1 uM, replicate 1
[10] = 48 h, 1 µM, compound concentration 1 uM, replicate 2
[11] = 48 h, 10 µM, compound concentration 10 uM, replicate 1
[12] = 48 h, 10 µM, compound concentration 10 uM, replicate 2

Compound: Nc1c(C(=O)NCc2ccc(C(=O)NCCCC3CCCCC3)cc2)cnn1-c1ccccc1 [SR-318]
- Population Apoptotic (%) [1]: 42% and 23% and 30%
- Population Fragmented Nuclei (%) [1]: 5% and 10% and 6%
- Population Healthy Nuclei (%) [1]: 85% and 78% and 81%
- Population Hoechst High Intensity Objects (%) [1]: 3%
- Population Membrane Permeable-Phenotype (%) [1]: 4% and 3%
- Population Mitochondria Different-Phenotype (%) [1]: 9% and 6%
- Population Mitotic Cells (%) [1]: 57% and 76% and 69%
- Population Normal (%) [1]: 96%
- Population Pyknosed Nuclei (%) [1]: 9% and 10% and 12%
- Population Tubulin-Different-Phenotype (%) [1]: 52% and 44%
- Total Cell Count [1]: 171 and 322 and 200
- Population Fragmented Nuclei (%) [2]: 9% and 3%
- Population Healthy Nuclei (%) [2]: 83% and 75% and 91%
- Population Membrane Permeable-Phenotype (%) [2]: 6% and 5%
- Population Mitochondria Different-Phenotype (%) [2]: 8%
- Population Mitotic Cells (%) [2]: 50% and 87% and 100%
- Population Normal (%) [2]: 95% and 73%
- Population Tubulin-Different-Phenotype (%) [2]: 19% and 25% and 11%
- Total Cell Count [2]: 63 and 91 and 118
- Population Apoptotic (%) [3]: 61% and 58% and 42%
- Population Fragmented Nuclei (%) [3]: 6% and 14% and 11%
- Population Healthy Nuclei (%) [3]: 74% and 65% and 67%
- Population Hoechst High Intensity Objects (%) [3]: 2% and 8% and 5%
- Population Membrane Permeable-Phenotype (%) [3]: 8% and 5% and 2%
- Population Mitochondria Different-Phenotype (%) [3]: 57% and 50% and 60%
- Population Mitotic Cells (%) [3]: 38% and 41% and 57%
- Population Normal (%) [3]: 97% and 91% and 94%
- Population Pyknosed Nuclei (%) [3]: 18% and 20% and 21%
- Population Tubulin-Different-Phenotype (%) [3]: 39% and 47% and 40%
- Total Cell Count [3]: 186 and 329 and 402
- Population Apoptotic (%) [4]: 45% and 22% and 33%
- Population Fragmented Nuclei (%) [4]: 17% and 15% and 12%
- Population Healthy Nuclei (%) [4]: 69% and 58% and 72%
- Population Hoechst High Intensity Objects (%) [4]: 7% and 1% and 10%
- Population Membrane Permeable-Phenotype (%) [4]: 10% and 7% and 3%
- Population Mitochondria Different-Phenotype (%) [4]: 55% and 51%
- Population Mitotic Cells (%) [4]: 54% and 77% and 66%
- Population Normal (%) [4]: 92% and 98% and 89%
- Population Pyknosed Nuclei (%) [4]: 13% and 25% and 15%
- Population Tubulin-Different-Phenotype (%) [4]: 50% and 56% and 67%
- Total Cell Count [4]: 71 and 90 and 91
- Population Apoptotic (%) [5]: 35% and 34% and 21%
- Population Fragmented Nuclei (%) [5]: 5% and 8%
- Population Healthy Nuclei (%) [5]: 85%
- Population Hoechst High Intensity Objects (%) [5]: 0% and 3%
- Population Membrane Permeable-Phenotype (%) [5]: 1% and 4% and 2%
- Population Mitochondria Different-Phenotype (%) [5]: 5% and 6% and 8%
- Population Mitotic Cells (%) [5]: 64% and 65% and 78%
- Population Normal (%) [5]: 99% and 96%
- Population Pyknosed Nuclei (%) [5]: 9% and 10%
- Population Tubulin-Different-Phenotype (%) [5]: 59% and 20% and 47%
- Total Cell Count [5]: 185 and 423 and 237
- Population Apoptotic (%) [6]: 25%
- Population Fragmented Nuclei (%) [6]: 6% and 3% and 4%
- Population Healthy Nuclei (%) [6]: 80% and 84% and 75%
- Population Membrane Permeable-Phenotype (%) [6]: 8% and 5%
- Population Mitochondria Different-Phenotype (%) [6]: 13% and 12% and 7%
- Population Mitotic Cells (%) [6]: 75%
- Population Normal (%) [6]: 94% and 97% and 77%
- Population Pyknosed Nuclei (%) [6]: 13% and 11% and 19%
- Population Tubulin-Different-Phenotype (%) [6]: 22% and 14% and 23%
- Total Cell Count [6]: 67 and 130 and 97
- Population Apoptotic (%) [7]: 55% and 58% and 61%
- Population Fragmented Nuclei (%) [7]: 12% and 5%
- Population Healthy Nuclei (%) [7]: 67% and 74% and 61%
- Population Hoechst High Intensity Objects (%) [7]: 8% and 4%
- Population Membrane Permeable-Phenotype (%) [7]: 4% and 2% and 0%
- Population Mitochondria Different-Phenotype (%) [7]: 55% and 53% and 63%
- Population Mitotic Cells (%) [7]: 44% and 41% and 38%
- Population Normal (%) [7]: 91% and 95%
- Population Pyknosed Nuclei (%) [7]: 19%
- Population Tubulin-Different-Phenotype (%) [7]: 36% and 24%
- Total Cell Count [7]: 409 and 192 and 426
- Population Apoptotic (%) [8]: 28% and 44% and 46%
- Population Fragmented Nuclei (%) [8]: 13% and 17% and 14%
- Population Healthy Nuclei (%) [8]: 65% and 62% and 66%
- Population Hoechst High Intensity Objects (%) [8]: 1% and 7%
- Population Membrane Permeable-Phenotype (%) [8]: 9% and 7% and 3%
- Population Mitochondria Different-Phenotype (%) [8]: 58% and 57% and 66%
- Population Mitotic Cells (%) [8]: 71% and 55% and 53%
- Population Normal (%) [8]: 98% and 92%
- Population Pyknosed Nuclei (%) [8]: 21% and 20% and 18%
- Population Tubulin-Different-Phenotype (%) [8]: 41% and 30% and 61%
- Total Cell Count [8]: 104 and 67 and 97
- Population Apoptotic (%) [9]: 44% and 47% and 55%
- Population Fragmented Nuclei (%) [9]: 3% and 8%
- Population Healthy Nuclei (%) [9]: 87% and 83%
- Population Hoechst High Intensity Objects (%) [9]: 0% and 2%
- Population Membrane Permeable-Phenotype (%) [9]: 2% and 1%
- Population Mitochondria Different-Phenotype (%) [9]: 5% and 8% and 7%
- Population Mitotic Cells (%) [9]: 55% and 52% and 44%
- Population Normal (%) [9]: 99% and 97%
- Population Pyknosed Nuclei (%) [9]: 8% and 9% and 7%
- Population Tubulin-Different-Phenotype (%) [9]: 69% and 56% and 24%
- Total Cell Count [9]: 247 and 369 and 658
- Population Apoptotic (%) [10]: 28% and 40% and 26%
- Population Fragmented Nuclei (%) [10]: 7% and 5% and 2%
- Population Healthy Nuclei (%) [10]: 86% and 84%
- Population Membrane Permeable-Phenotype (%) [10]: 10% and 9% and 3%
- Population Mitochondria Different-Phenotype (%) [10]: 14% and 9%
- Population Mitotic Cells (%) [10]: 71% and 60% and 73%
- Population Normal (%) [10]: 95% and 98% and 83%
- Population Pyknosed Nuclei (%) [10]: 5% and 6% and 13%
- Population Tubulin-Different-Phenotype (%) [10]: 28% and 20% and 25%
- Total Cell Count [10]: 93 and 175 and 144
- Population Apoptotic (%) [11]: 70% and 73% and 60%
- Population Fragmented Nuclei (%) [11]: 7%
- Population Healthy Nuclei (%) [11]: 76% and 61%
- Population Hoechst High Intensity Objects (%) [11]: 2% and 4%
- Population Membrane Permeable-Phenotype (%) [11]: 2% and 0%
- Population Mitochondria Different-Phenotype (%) [11]: 35% and 32% and 47%
- Population Mitotic Cells (%) [11]: 29% and 26% and 40%
- Population Normal (%) [11]: 97% and 95%
- Population Pyknosed Nuclei (%) [11]: 16% and 23% and 22%
- Population Tubulin-Different-Phenotype (%) [11]: 17% and 9% and 25%
- Total Cell Count [11]: 234 and 596 and 634
- Population Apoptotic (%) [12]: 35% and 38% and 33%
- Population Fragmented Nuclei (%) [12]: 15% and 14% and 12%
- Population Healthy Nuclei (%) [12]: 68% and 60%
- Population Hoechst High Intensity Objects (%) [12]: 7% and 3%
- Population Membrane Permeable-Phenotype (%) [12]: 6% and 18% and 17%
- Population Mitochondria Different-Phenotype (%) [12]: 52% and 40% and 44%
- Population Mitotic Cells (%) [12]: 64% and 61% and 66%
- Population Normal (%) [12]: 92% and 96%
- Population Pyknosed Nuclei (%) [12]: 15% and 17% and 28%
- Population Tubulin-Different-Phenotype (%) [12]: 32% and 26% and 31%
- Total Cell Count [12]: 113 and 78 and 158
